From ChEMBL document CHEMBL1133716, “AMP deaminase inhibitors. 3. SAR of 3-(carboxyarylalkyl)coformycin aglycon analogues” (J Med Chem, 2000)

Key:
[1] = Inhibitory activity against porcine heart Adenylate deaminase (AMPDA); parameters: species or system Sus scrofa
Outline: (§1)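 Values are reported as Ki against porcine heart AMPDA, determined by a procedure described in earlier work.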

Adenosine deaminase [2] = molecular target: T1, Adenosine deaminase (Bos taurus, UniProt P56658); test: Inhibitory activity against calf intestinal Adenosine deaminase (ADA)
T1 sequence (P56658 whole entry): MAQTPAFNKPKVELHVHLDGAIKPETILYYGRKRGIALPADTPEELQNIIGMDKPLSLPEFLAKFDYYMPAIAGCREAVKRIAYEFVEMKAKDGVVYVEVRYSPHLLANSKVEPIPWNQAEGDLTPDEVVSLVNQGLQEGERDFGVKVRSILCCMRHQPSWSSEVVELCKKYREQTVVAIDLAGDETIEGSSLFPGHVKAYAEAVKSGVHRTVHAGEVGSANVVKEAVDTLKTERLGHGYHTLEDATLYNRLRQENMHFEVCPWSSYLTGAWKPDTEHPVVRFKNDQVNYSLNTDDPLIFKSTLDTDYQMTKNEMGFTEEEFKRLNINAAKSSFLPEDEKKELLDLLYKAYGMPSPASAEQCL

Adenosine deaminase [3] = molecular target: T1, Adenosine deaminase; test: Compound was evaluated for its inhibitory activity against calf intestinal Adenosine deaminase (ADA)
[4] = Compound was evaluated for its inhibitory activity against porcine heart adenylate deaminase (AMPDA); parameters: species or system Sus scrofa; outline: as §1

Structure (SMILES)	Ki [1]	Ki (Adenosine deaminase [2])	Ki (Adenosine deaminase [3])	Ki [4]
CCCc1ccc(C(=O)OC)cc1CCn1cnc2c1NC=NCC2O (stereo unspecified)	14 µM	3.8 µM	–	–
CCOC(=O)Cc1cccc(Cn2cnc3c2NC=NCC3O)c1 (stereo unspecified)	15.9 µM	5.6 µM	–	–
Cc1ccc(C(=O)O)c(CCCn2cnc3c2NC=NCC3O)c1 (stereo unspecified)	24 µM	5.2 µM	–	–
O=C(O)c1ccccc1OCCn1cnc2c1NC=NCC2O (stereo unspecified)	31.3 µM	270 µM	–	–
CCOC(=O)c1cc(CCn2cnc3c2NC=NCC3O)cc(-c2ccccc2)c1 (stereo unspecified)	18 µM	> 7.5 µM	–	–
O=C(O)c1ccc(CCCn2cnc3c2NC=NCC3O)o1 (stereo unspecified)	13.3 µM	> 7.5 µM	–	–
COC(=O)c1ccc(CCn2cnc3c2NC=NCC3O)cc1 (stereo unspecified)	160 µM	81 µM	–	–
Cc1ccc(C(=O)OCc2ccccc2)cc1CCn1cnc2c1NC=NCC2O (stereo unspecified)	8.1 µM	2.6 µM	–	–
O=C(O)c1cc(Br)cc(CCn2cnc3c2NC=NCC3O)c1 (stereo unspecified)	0.08 µM	> 7.5 µM	–	–
O=C(O)c1cc(CCn2cnc3c2NC=NCC3O)cc(-c2ccc(F)cc2)c1 (stereo unspecified)	0.19 µM	> 7.5 µM	–	–
O=C(O)c1cccc(CCCn2cnc3c2NC=NCC3O)c1 (stereo unspecified)	23.5 µM	2.4 µM	–	–
O=C(O)c1ccc2ccccc2c1CCCn1cnc2c1NC=NCC2O (stereo unspecified)	6.3 µM	1.8 µM	–	–
CCOC(=O)c1cc(CC)cc(CCn2cnc3c2NC=NCC3O)c1 (stereo unspecified)	6.6 µM	8.9 µM	–	–
O=C(O)c1cccc(OCCn2cnc3c2NC=NCC3O)c1 (stereo unspecified)	31.8 µM	> 7.5 µM	–	–
COC(=O)c1ccc(OC)c(CCCn2cnc3c2NC=NCC3O)c1 (stereo unspecified)	52.8 µM	0.13 µM	–	–
Cc1ccc(CCn2cnc3c2NC=NCC3O)cc1C(=O)O (stereo unspecified)	0.57 µM	> 7.5 µM	–	–
CCOC(=O)c1ccc(C)c(CCn2cnc3c2NC=NCC3O)c1 (stereo unspecified)	11 µM	> 7.5 µM	–	–
O=C(O)c1ccccc1SCCn1cnc2c1NC=NCC2O (stereo unspecified)	4.5 µM	> 500 µM	–	–
COC(=O)c1ccccc1OCCn1cnc2c1NC=NCC2O (stereo unspecified)	60.6 µM	2.3 µM	–	–
CNOC(=O)c1ccc(C)c(CCCn2cnc3c2NC=NCC3O)c1 (stereo unspecified)	–	–	0.05 µM	19.8 µM
CCc1ccc(C(=O)O)cc1CCn1cnc2c1NC=NCC2O (stereo unspecified)	0.08 µM	> 7.5 µM	–	–

Structure (SMILES)	Ki [1]	Ki (Adenosine deaminase [2])	Ki (Adenosine deaminase [3])	Ki [4]
COC(=O)c1ccc(C)cc1CCCn1cnc2c1NC=NCC2O (stereo unspecified)	38 µM	0.06 µM	–	–
COc1ccc(C(=O)O)cc1CCn1cnc2c1NC=NCC2O (stereo unspecified)	0.48 µM	> 7.5 µM	–	–
COC(=O)c1ccc2ccccc2c1CCCn1cnc2c1NC=NCC2O (stereo unspecified)	8.3 µM	0.18 µM	–	–
O=C(O)c1cc(CCn2cnc3c2NC=NCC3O)ccc1Cl (stereo unspecified)	0.22 µM	> 7.5 µM	–	–
Cc1ccc(CCCn2cnc3c2NC=NCC3O)c(C(=O)O)c1 (stereo unspecified)	11.8 µM	> 7.5 µM	–	–
O=C(O)c1ccc(CCn2cnc3c2NC=NCC3O)s1 (stereo unspecified)	9.5 µM	> 7.5 µM	–	–
COC(=O)c1ccccc1CCCn1cnc2c1NC=NCC2O (stereo unspecified)	32.7 µM	0.16 µM	–	–
O=C(O)c1ccc(Cn2cnc3c2NC=NCC3O)cc1 (stereo unspecified)	> 125 µM	> 7.5 µM	–	–
O=C(O)c1sccc1CCCn1cnc2c1NC=NCC2O (stereo unspecified)	4.8 µM	1.4 µM	–	–
O=C(O)c1cc(CCn2cnc3c2NC=NCC3O)cc(-c2ccc(Cl)cc2)c1 (stereo unspecified)	0.29 µM	> 7.5 µM	–	–
CCOC(=O)c1cc(CCn2cnc3c2NC=NCC3O)ccc1C (stereo unspecified)	12 µM	> 7.5 µM	–	–
O=C(O)c1ccc(CO)c(CCn2cnc3c2NC=NCC3O)c1 (stereo unspecified)	0.35 µM	> 7.5 µM	–	–
COC(=O)c1cccc(CCCn2cnc3c2NC=NCC3O)c1 (stereo unspecified)	24.3 µM	0.16 µM	–	–
COC(=O)c1c(F)cccc1CCCn1cnc2c1NC=NCC2O (stereo unspecified)	1.5 µM	0.32 µM	–	–
CCCc1ccc(C(=O)O)cc1CCn1cnc2c1NC=NCC2O (stereo unspecified)	0.19 µM	> 7.5 µM	–	–
CCc1cc(CCn2cnc3c2NC=NCC3O)cc(C(=O)O)c1 (stereo unspecified)	0.06 µM	> 7.5 µM	–	–
COC(=O)c1cc(C)ccc1CCCn1cnc2c1NC=NCC2O (stereo unspecified)	1.6 µM	0.04 µM	–	–
COC(=O)c1ccc(OC)c(CCn2cnc3c2NC=NCC3O)c1 (stereo unspecified)	21 µM	> 7.5 µM	–	–
O=C(O)c1cc(CCn2cnc3c2NC=NCC3O)ccc1F (stereo unspecified)	0.16 µM	> 7.5 µM	–	–
COC(=O)c1cccc(CCn2cnc3c2NC=NCC3O)c1 (stereo unspecified)	16 µM	> 7.5 µM	–	–

More lines, main results first:

Ki [1]	Ki (Adenosine deaminase [2])	Structure (SMILES)	Ki (Adenosine deaminase [3])	Ki [4]
> 125 µM	2.3 µM	O=C(O)c1cccc(C#CCn2cnc3c2NC=NCC3O)c1 (stereo unspecified)	–	–
2.2 µM	> 7.5 µM	O=C(O)c1cc(CCn2cnc3c2NC=NCC3O)cs1 (stereo unspecified)	–	–
92.6 µM	6.7 µM	COC(=O)Cc1ccc(Cn2cnc3c2NC=NCC3O)cc1 (stereo unspecified)	–	–
0.18 µM	> 7.5 µM	O=C(O)c1cc(CCn2cnc3c2NC=NCC3O)cc(-c2cccc(Cl)c2)c1 (stereo unspecified)	–	–
4.2 µM	5.6 µM	COc1ccc(C(=O)O)cc1CCCn1cnc2c1NC=NCC2O (stereo unspecified)	–	–
92.2 µM	> 500 µM	O=C(O)Cc1ccc(Cn2cnc3c2NC=NCC3O)cc1 (stereo unspecified)	–	–
44.1 µM	> 500 µM	O=C(O)Cc1cccc(CCn2cnc3c2NC=NCC3O)c1 (stereo unspecified)	–	–
0.51 µM	> 7.5 µM	O=C(O)c1cccc(CCn2cnc3c2NC=NCC3O)c1 (stereo unspecified)	–	–
22 µM	0.08 µM	COC(=O)c1ccc(C)c(CCCn2cnc3c2NC=NCC3O)c1 (stereo unspecified)	–	–
12.5 µM	6.1 µM	O=C(O)c1ccccc1CCCn1cnc2c1NC=NCC2O (stereo unspecified)	–	–
37.9 µM	11.9 µM	COC(=O)c1ccccc1SCCn1cnc2c1NC=NCC2O (stereo unspecified)	–	–
9 µM	> 7.5 µM	O=C(O)c1c(F)cccc1CCCn1cnc2c1NC=NCC2O (stereo unspecified)	–	–
72 µM	> 3.4 µM	O=C(O)c1ccc(Cn2cnc3c2NC=NCC3O)o1 (stereo unspecified)	–	–
> 125 µM	> 7.5 µM	CC(C)c1cccc(C(=O)O)c1SCCn1cnc2c1NC=NCC2O (stereo unspecified)	–	–
83.1 µM	> 7.5 µM	CC(C)c1cccc(C(=O)O)c1CCCn1cnc2c1NC=NCC2O (stereo unspecified)	–	–
5.2 µM	1.2 µM	Cc1ccc(C(=O)O)cc1CCCn1cnc2c1NC=NCC2O (stereo unspecified)	–	–
0.07 µM	> 7.5 µM	O=C(O)c1cc(CCn2cnc3c2NC=NCC3O)cc(-c2ccccc2)c1 (stereo unspecified)	–	–
2.7 µM	> 7.5 µM	CCOC(=O)c1cc(Br)cc(CCn2cnc3c2NC=NCC3O)c1 (stereo unspecified)	–	–
170 µM	8.7 µM	COC(=O)c1ccc(Cn2cnc3c2NC=NCC3O)cc1 (stereo unspecified)	–	–
14 µM	> 7.5 µM	COC(=O)c1cccc(C(C)C)c1CCCn1cnc2c1NC=NCC2O (stereo unspecified)	–	–
0.1 µM	> 100 µM	Cc1ccc(C(=O)O)cc1CCn1cnc2c1NC=NCC2O (stereo unspecified)	–	–
11.2 µM	> 7.5 µM	O=C(O)Cc1cccc(Cn2cnc3c2NC=NCC3O)c1 (stereo unspecified)	–	–
